The values below come from ChEMBL document CHEMBL4049407, “Positional Scanning Identifies the Molecular Determinants of a High Affinity Multi-Leucine Inhibitor for Furin and PACE4” (J Med Chem, 2017).

Assay [1] concerns the target T1, Proprotein convertase subtilisin/kexin type 6 (Homo sapiens, UniProt P29122).
T1 sequence (P29122 whole entry): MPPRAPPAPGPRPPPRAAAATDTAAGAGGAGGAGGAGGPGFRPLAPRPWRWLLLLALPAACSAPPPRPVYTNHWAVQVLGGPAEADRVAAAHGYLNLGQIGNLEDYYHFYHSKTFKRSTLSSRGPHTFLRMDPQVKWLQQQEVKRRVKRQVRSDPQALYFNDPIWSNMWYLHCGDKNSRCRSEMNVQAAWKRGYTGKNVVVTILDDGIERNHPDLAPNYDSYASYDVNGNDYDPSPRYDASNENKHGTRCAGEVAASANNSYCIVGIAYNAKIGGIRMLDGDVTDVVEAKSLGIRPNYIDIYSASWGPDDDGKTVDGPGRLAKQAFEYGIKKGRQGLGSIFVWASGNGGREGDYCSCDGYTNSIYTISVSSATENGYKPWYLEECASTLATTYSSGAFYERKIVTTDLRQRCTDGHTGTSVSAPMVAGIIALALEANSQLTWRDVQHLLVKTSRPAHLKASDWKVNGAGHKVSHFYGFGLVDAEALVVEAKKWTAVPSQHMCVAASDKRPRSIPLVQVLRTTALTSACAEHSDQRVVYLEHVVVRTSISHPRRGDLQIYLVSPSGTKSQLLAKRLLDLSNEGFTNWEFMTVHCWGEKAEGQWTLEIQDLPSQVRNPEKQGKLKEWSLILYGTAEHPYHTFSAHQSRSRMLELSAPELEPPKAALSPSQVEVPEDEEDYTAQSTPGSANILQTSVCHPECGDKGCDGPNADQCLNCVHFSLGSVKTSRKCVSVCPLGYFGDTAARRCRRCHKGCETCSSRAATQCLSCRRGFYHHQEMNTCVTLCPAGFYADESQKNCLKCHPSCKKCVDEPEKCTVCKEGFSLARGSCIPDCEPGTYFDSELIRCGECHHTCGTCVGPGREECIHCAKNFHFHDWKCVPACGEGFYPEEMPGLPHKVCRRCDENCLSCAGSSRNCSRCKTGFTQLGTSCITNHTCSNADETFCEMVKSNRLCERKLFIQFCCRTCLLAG
In words: Inhibition of recombinant human PACE4 expressed in drosophila S2 cells using pyrGlu-Arg-Thr-Lys-Arg-7-amido-4-methylcoumarin as substrate after 60 mins by spectrofluorometry method. The assay is classed as cell-based. The procedure, abridged:
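Human recombinant purified PACE4 at 2 units/100 µL (20.18 nM), in 20 mM BisTris pH 6.5, 1 mM CaCl2, 1.8 mg/mL BSA. Substrate 100 µM, KM 4.035 µM. Inhibitor 1 nM to 10 µM; 60 min at 37°C. Fluorescence ex 370 / em 460 nm. Ki by Morrison tight-binding equation; three independent experiments, mean ± SD.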

For assay [2], the target named is Furin (Homo sapiens, UniProt P09958). As to the kind of experiment: Inhibition of recombinant human furin expressed in drosophila S2 cells using pyrGlu-Arg-Thr-Lys-Arg-7-amido-4-methylcoumarin as substrate after 60 mins by spectrofluorometry method. The assay is classed as cell-based. The procedure, abridged: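 Human recombinant purified furin at 2 units/100 µL (0.54 nM), in 100 mM HEPES pH 7.5, 1 mM CaCl2, 1 mM β-mercaptoethanol, 1.8 mg/mL BSA. His-containing peptides run instead in 20 mM BisTris pH 6.5 with the same additives. Substrate 100 µM, KM 5.04 µM. Inhibitor 1 nM to 10 µM; 60 min at 37°C. Fluorescence ex 370 / em 460 nm. Ki by Morrison equation; triplicate experiments, mean ± SD.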

Assay [3] has as its system DU-145. As to the kind of experiment: Antiproliferative activity against human DU145 cells assessed as reduction in metabolic activity after 72 hrs by MTT assay. The class given is functional, cell-based. To be noted: DU-145, 72 h. An outline of the steps:
(§1)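 Cells kept at 37°C, 5% CO2 in RPMI 1640 (DU145 with 5% FBS, 1500 cells/well; LNCaP with 10% FBS, 2500 cells/well) on poly-L-lysine coated plates. Peptides added 24 h after plating in fresh serum medium at 0, 1, 10, 25, 50, 75, 100, 250 µM for 72 h. MTT 1 mg/mL final for 4 h; formazan dissolved in 2-propanol HCl. Signal normalised to water vehicle; IC50 from dose-response curves.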
A general note: Tetrazolium dyes change colour on reduction, which living cells bring about.

Assay [4] deals with LNCaP. As to the kind of experiment: Antiproliferative activity against human LNCAP cells assessed as reduction in metabolic activity after 72 hrs by MTT assay. The class given is functional, cell-based. An outline of the steps: as §1
For assay [5], the species on record is Homo sapiens. In words: Selectivity index, ratio of Ki for recombinant human furin expressed in drosophila S2 cells to Ki for recombinant human PACE4 expressed in drosophila S2 cells. The assay is classed as cell-based. An outline of the steps: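 Ratio Ki(furin)/Ki(PACE4). […] PACE4 buffer was BisTris pH 6.5; furin buffer was HEPES pH 7.5, or BisTris pH 6.5 for His peptides. Ki fitted by Morrison equation from three independent experiments.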

Peptide text beside a SMILES is read from it. * marks the point of attachment. NH(4-amidinobenzyl) = N=C(N)c1ccc(CN*)cc1

Chain of Furin (P09958 whole entry): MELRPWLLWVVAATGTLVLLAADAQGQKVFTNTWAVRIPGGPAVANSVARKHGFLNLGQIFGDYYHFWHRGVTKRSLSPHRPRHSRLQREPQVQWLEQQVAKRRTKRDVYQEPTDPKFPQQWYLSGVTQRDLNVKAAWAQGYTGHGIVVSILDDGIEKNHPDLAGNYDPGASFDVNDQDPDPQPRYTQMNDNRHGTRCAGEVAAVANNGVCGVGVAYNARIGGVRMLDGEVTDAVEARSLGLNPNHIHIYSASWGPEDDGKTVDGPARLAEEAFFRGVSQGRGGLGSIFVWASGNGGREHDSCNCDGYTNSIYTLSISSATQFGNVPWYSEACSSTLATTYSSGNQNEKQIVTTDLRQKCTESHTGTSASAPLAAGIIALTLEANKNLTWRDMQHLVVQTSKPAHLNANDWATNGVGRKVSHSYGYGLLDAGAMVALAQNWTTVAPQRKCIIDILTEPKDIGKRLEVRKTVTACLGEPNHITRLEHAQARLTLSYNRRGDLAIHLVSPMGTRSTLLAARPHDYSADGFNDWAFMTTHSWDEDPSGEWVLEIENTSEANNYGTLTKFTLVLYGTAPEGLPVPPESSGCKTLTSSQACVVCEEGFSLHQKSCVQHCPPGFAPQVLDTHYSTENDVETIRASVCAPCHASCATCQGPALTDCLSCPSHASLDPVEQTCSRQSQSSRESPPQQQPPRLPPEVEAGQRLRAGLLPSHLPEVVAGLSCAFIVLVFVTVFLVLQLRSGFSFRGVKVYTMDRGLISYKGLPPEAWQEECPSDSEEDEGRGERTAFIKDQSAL

Regarding `CC(=O)N[C@@H](CC(C)C)C(=O)N[C@@H](CC(C)C)C(=O)N[C@@H](Cc1ccccc1)C(=O)N[C@@H](CC(C)C)C(=O)N[C@@H](CCCNC(=N)N)C(=O)N[C@H](C(=O)N[C@@H](CCCCN)C(=O)NCc1ccc(C(=N)N)cc1)C(C)C` (Ac-LLFLRVK-{NH(4-amidinobenzyl)}), the Ki – broadly, the equilibrium dissociation constant of an inhibitor or competing ligand from its target – in assay [1] is 16 nM; in assay [2] it was 5 nM. Besides, the IC50 (usually the midpoint of a concentration-inhibition curve) is 38000 nM in assay [3] and 40000 nM in assay [4]. For the same molecule, the Ratio Ki in assay [5] was determined as 0.3.
Turning to `CC[C@H](C)[C@H](NC(=O)[C@H](CC(C)C)NC(=O)[C@H](CC(C)C)NC(C)=O)C(=O)N[C@@H](CC(C)C)C(=O)N[C@@H](CCCNC(=N)N)C(=O)N[C@H](C(=O)N[C@@H](CCCCN)C(=O)NCc1ccc(C(=N)N)cc1)C(C)C` (Ac-LLILRVK-{NH(4-amidinobenzyl)}), the Ki in assay [1] amounted to 10 nM; in assay [2], 30 nM. The results for the half-maximal inhibitory concentration (IC50) in assay [3] and in assay [4] were 32000 nM and 80000 nM, respectively. Also, the Ratio Ki in assay [5] came out at 3.
Consider `CC(=O)N[C@@H](CC(C)C)C(=O)N[C@@H](CC(C)C)C(=O)N[C@@H](CC(C)C)C(=O)N[C@@H](Cc1ccccc1)C(=O)N[C@@H](CCCNC(=N)N)C(=O)N[C@H](C(=O)N[C@@H](CCCCN)C(=O)NCc1ccc(C(=N)N)cc1)C(C)C` (Ac-LLLFRVK-{NH(4-amidinobenzyl)}), for which the figures for the Ki in assay [1] and in assay [2] were 4 nM and 6 nM, respectively. Besides, the IC50 in assay [3] came out at 40000 nM; in assay [4], 50000 nM. Further, the Ratio Ki in assay [5] stood at 1.5.
For the molecule `CC[C@H](C)[C@H](NC(=O)[C@H](CC(C)C)NC(=O)[C@H](CC(C)C)NC(=O)[C@H](CC(C)C)NC(C)=O)C(=O)N[C@@H](CCCNC(=N)N)C(=O)N[C@H](C(=O)N[C@@H](CCCCN)C(=O)NCc1ccc(C(=N)N)cc1)C(C)C` (Ac-LLLIRVK-{NH(4-amidinobenzyl)}), the Ki came out at 8 nM in assay [1] and 27 nM in assay [2]. Further, the half-maximal inhibitory concentration (IC50) worked out at 50000 nM in assay [3] and 28000 nM in assay [4]. Also, the Ratio Ki in assay [5] is 3.4.
Consider `CC(=O)N[C@@H](CC(C)C)C(=O)N[C@@H](CC(C)C)C(=O)N[C@@H](CC(C)C)C(=O)N[C@@H](CCC(N)=O)C(=O)N[C@@H](CCCNC(=N)N)C(=O)N[C@H](C(=O)N[C@@H](CCCCN)C(=O)NCc1ccc(C(=N)N)cc1)C(C)C` (Ac-LLLQRVK-{NH(4-amidinobenzyl)}), for which the values for the inhibition constant Ki in assay [1] and in assay [2] were 5 nM and 4 nM, respectively. Also, the IC50 is 12000 nM in assay [3] and 26000 nM in assay [4]. For the same molecule, the Ratio Ki in assay [5] was determined as 0.8.
`CC(=O)N[C@@H](CC(C)C)C(=O)N[C@@H](CC(C)C)C(=O)N[C@@H](CC(C)C)C(=O)N[C@H](C(=O)N[C@@H](CCCNC(=N)N)C(=O)N[C@H](C(=O)N[C@@H](CCCCN)C(=O)NCc1ccc(C(=N)N)cc1)C(C)C)C(C)C` (Ac-LLLVRVK-{NH(4-amidinobenzyl)}): the values for the Ki in assay [1] and in assay [2] were 2.1 nM and 4 nM, respectively. Also, the IC50 in assay [3] stood at 45000 nM; in assay [4], 60000 nM. For the same molecule, the Ratio Ki in assay [5] was 1.9.
Take `CC(=O)N[C@@H](CC(C)C)C(=O)N[C@@H](CC(C)C)C(=O)N[C@@H](Cc1ccc(O)cc1)C(=O)N[C@@H](CC(C)C)C(=O)N[C@@H](CCCNC(=N)N)C(=O)N[C@H](C(=O)N[C@@H](CCCCN)C(=O)NCc1ccc(C(=N)N)cc1)C(C)C` (Ac-LLYLRVK-{NH(4-amidinobenzyl)}): the inhibition constant (Ki) is 4.8 nM in assay [1] and 5.9 nM in assay [2]. The half-inhibitory concentration (IC50) turned out to be 50000 nM in assay [3] and 130000 nM in assay [4]. The Ratio Ki in assay [5] amounted to 1.2.
As for `CC(=O)N[C@@H](CC(C)C)C(=O)N[C@@H](Cc1c[nH]c2ccccc12)C(=O)N[C@@H](CC(C)C)C(=O)N[C@@H](CC(C)C)C(=O)N[C@@H](CCCNC(=N)N)C(=O)N[C@H](C(=O)N[C@@H](CCCCN)C(=O)NCc1ccc(C(=N)N)cc1)C(C)C` (Ac-LWLLRVK-{NH(4-amidinobenzyl)}), the figures for the Ki in assay [1] and in assay [2] were 8 nM and 13 nM, respectively. The half-inhibitory concentration (IC50) in assay [3] turned out to be 35000 nM; in assay [4], 50000 nM. Also, in assay [5], the Ratio Ki is 1.6.
Turning to `CC(=O)N[C@@H](CCC(N)=O)C(=O)N[C@@H](CC(C)C)C(=O)N[C@@H](CC(C)C)C(=O)N[C@@H](CC(C)C)C(=O)N[C@@H](CCCNC(=N)N)C(=O)N[C@H](C(=O)N[C@@H](CCCCN)C(=O)NCc1ccc(C(=N)N)cc1)C(C)C` (Ac-QLLLRVK-{NH(4-amidinobenzyl)}), the Ki in assay [1] and in assay [2] was 3 nM each time. Further, the values for the IC50 in assay [3] and in assay [4] were 150000 nM and above 250000 nM, respectively. Besides, the Ratio Ki in assay [5] turned out to be 1.
Regarding `CC(=O)N[C@@H](CO)C(=O)N[C@@H](CC(C)C)C(=O)N[C@@H](CC(C)C)C(=O)N[C@@H](CC(C)C)C(=O)N[C@@H](CCCNC(=N)N)C(=O)N[C@H](C(=O)N[C@@H](CCCCN)C(=O)NCc1ccc(C(=N)N)cc1)C(C)C` (Ac-SLLLRVK-{NH(4-amidinobenzyl)}), the results for the Ki in assay [1] and in assay [2] were 6 nM and 4 nM, respectively. The concentration for half-maximal inhibition (IC50) is 100000 nM in assay [3] and above 250000 nM in assay [4]. In assay [5], the Ratio Ki worked out at 0.7.
For `CC(=O)N[C@H](C(=O)N[C@@H](CC(C)C)C(=O)N[C@@H](CC(C)C)C(=O)N[C@@H](CC(C)C)C(=O)N[C@@H](CCCNC(=N)N)C(=O)N[C@H](C(=O)N[C@@H](CCCCN)C(=O)NCc1ccc(C(=N)N)cc1)C(C)C)[C@@H](C)O` (Ac-TLLLRVK-{NH(4-amidinobenzyl)}) the same measures were 4 nM, 2.4 nM, 140000 nM, 110000 nM and 0.6.
For `CC(=O)N[C@H](C(=O)N[C@@H](CC(C)C)C(=O)N[C@@H](CC(C)C)C(=O)N[C@@H](CC(C)C)C(=O)N[C@@H](CCCNC(=N)N)C(=O)N[C@H](C(=O)N[C@@H](CCCCN)C(=O)NCc1ccc(C(=N)N)cc1)C(C)C)C(C)C` (Ac-VLLLRVK-{NH(4-amidinobenzyl)}), the Ki in assay [1] stood at 5 nM; in assay [2], 4 nM. Also, the IC50 in assay [3] amounted to 75000 nM; in assay [4], 70000 nM. Also, the Ratio Ki in assay [5] turned out to be 0.8.
In the case of `CC(=O)N[C@@H](Cc1c[nH]c2ccccc12)C(=O)N[C@@H](CC(C)C)C(=O)N[C@@H](CC(C)C)C(=O)N[C@@H](CC(C)C)C(=O)N[C@@H](CCCNC(=N)N)C(=O)N[C@H](C(=O)N[C@@H](CCCCN)C(=O)NCc1ccc(C(=N)N)cc1)C(C)C` (Ac-WLLLRVK-{NH(4-amidinobenzyl)}), the values for the Ki in assay [1] and in assay [2] were 9 nM and 6 nM, respectively. The half-inhibitory concentration (IC50) in assay [3] amounted to 23000 nM; in assay [4] it was 39000 nM. Further, in assay [5], the Ratio Ki is 0.7.
In the case of `CC(=O)N[C@@H](Cc1ccc(O)cc1)C(=O)N[C@@H](CC(C)C)C(=O)N[C@@H](CC(C)C)C(=O)N[C@@H](CC(C)C)C(=O)N[C@@H](CCCNC(=N)N)C(=O)N[C@H](C(=O)N[C@@H](CCCCN)C(=O)NCc1ccc(C(=N)N)cc1)C(C)C` (Ac-YLLLRVK-{NH(4-amidinobenzyl)}), the inhibition constant Ki in assay [1] worked out at 6.2 nM; in assay [2], 4 nM. Further, the values for the half-maximal inhibitory concentration (IC50) in assay [3] and in assay [4] were 23000 nM and 160000 nM, respectively. The Ratio Ki in assay [5] was determined as 0.6.
